Test results taken from ChEMBL document CHEMBL1833819, “Dihydroquinazolines as a novel class of Trypanosoma brucei trypanothione reductase inhibitors: discovery, synthesis, and characterization of their binding mode by protein crystallography” (J Med Chem, 2011).

Assays:
Trypanothione reductase [1] = biological target: T1, Trypanothione reductase (Trypanosoma brucei brucei, UniProt P39051); test: Competitive inhibition of recombinant trypanothione reductase from Trypanosoma brucei brucei S427 by Lineweaver burk method
Trypanothione reductase [2] = biological target: T1, Trypanothione reductase; test: Mixed type inhibition of recombinant trypanothione reductase from Trypanosoma brucei brucei S427 by Lineweaver burk method
[3] = system: Trypanosoma brucei brucei; test: Antitrypanosomal activity against blood stream form Trypanosoma brucei brucei by resazurin fluorescence-based viability assay; assay type: functional, organism-based
Summary of the method: (§1)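 Bloodstream-form T. b. brucei parasites and MRC5 cells were assayed in resazurin fluorescence-based viability tests. […] Pentamidine served as the positive control in all T. brucei plates.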

MRC5 = test: Cytotoxicity against human MRC5 cells by resazurin fluorescence-based viability assay; assay type: cell-based; summary of the method: as §1
Trypanothione reductase [4] = biological target: T1, Trypanothione reductase; test: Inhibition of recombinant trypanothione reductase from Trypanosoma brucei brucei S427 by DTNB-coupled spectrophotometric assay
Summary of the method: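 Recombinant T. brucei brucei S427 TryR tested in a nonenzymatically coupled spectrophotometric assay, where DTNB reduction to TNB is followed as A412 increase. IC50 is the mean of independent duplicates (at least two replicates).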

Trypanothione reductase [5] = biological target: Trypanothione reductase (Trypanosoma cruzi, UniProt P28593); test: Inhibition of trypanothione reductase from Trypanosoma cruzi by DTNB-coupled spectrophotometric assay
[6] = biological target: T2, Glutathione reductase, mitochondrial (Homo sapiens, UniProt P00390); test: Inhibition of human glutathione reductase
T2 sequence (P00390 whole entry): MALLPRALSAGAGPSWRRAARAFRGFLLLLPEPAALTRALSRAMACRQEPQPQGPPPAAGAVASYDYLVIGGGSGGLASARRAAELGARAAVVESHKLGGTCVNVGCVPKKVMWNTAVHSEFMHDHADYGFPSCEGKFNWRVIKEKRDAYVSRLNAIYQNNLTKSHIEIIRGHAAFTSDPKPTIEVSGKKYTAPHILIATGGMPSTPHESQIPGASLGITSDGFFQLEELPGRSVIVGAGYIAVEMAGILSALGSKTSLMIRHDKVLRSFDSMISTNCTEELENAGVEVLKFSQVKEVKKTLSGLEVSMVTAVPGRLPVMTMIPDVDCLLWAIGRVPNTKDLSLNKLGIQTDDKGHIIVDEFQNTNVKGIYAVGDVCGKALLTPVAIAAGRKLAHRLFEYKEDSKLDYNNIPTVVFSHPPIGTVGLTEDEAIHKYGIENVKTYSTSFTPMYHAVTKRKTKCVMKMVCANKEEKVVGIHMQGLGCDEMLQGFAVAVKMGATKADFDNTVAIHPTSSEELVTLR

T1 sequence (P39051 whole entry): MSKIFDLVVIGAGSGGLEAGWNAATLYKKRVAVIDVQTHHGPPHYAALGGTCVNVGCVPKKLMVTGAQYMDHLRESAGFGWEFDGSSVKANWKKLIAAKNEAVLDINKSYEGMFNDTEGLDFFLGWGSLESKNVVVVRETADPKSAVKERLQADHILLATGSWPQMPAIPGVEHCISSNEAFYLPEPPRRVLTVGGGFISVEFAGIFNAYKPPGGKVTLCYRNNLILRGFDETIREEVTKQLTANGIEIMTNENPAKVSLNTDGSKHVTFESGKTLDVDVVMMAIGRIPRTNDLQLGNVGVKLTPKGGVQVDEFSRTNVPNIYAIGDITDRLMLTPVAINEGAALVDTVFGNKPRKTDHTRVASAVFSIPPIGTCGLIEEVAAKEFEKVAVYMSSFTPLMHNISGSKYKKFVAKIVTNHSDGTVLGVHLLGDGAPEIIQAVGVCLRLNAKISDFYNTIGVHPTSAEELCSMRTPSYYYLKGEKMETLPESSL
Sequence of Trypanothione reductase (Trypanosoma cruzi, UniProt P28593) (P28593 whole entry): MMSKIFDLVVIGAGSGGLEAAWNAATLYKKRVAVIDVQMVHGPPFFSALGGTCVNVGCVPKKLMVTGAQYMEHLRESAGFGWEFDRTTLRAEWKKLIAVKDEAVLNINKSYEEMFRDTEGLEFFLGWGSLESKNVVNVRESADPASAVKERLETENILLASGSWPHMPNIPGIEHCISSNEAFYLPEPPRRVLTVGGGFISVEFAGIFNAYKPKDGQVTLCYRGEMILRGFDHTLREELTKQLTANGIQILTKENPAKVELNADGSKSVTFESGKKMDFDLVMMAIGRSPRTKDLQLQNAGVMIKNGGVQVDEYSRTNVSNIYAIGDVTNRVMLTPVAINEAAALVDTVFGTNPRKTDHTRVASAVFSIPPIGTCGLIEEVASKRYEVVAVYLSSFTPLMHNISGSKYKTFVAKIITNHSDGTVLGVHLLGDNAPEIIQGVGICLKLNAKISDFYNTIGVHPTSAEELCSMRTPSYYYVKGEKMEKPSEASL

Molecule `CC1=Nc2ccc(Cl)cc2C(c2ccccc2)N1CCN1CCN(C(=O)CN(C)C)CC1` (racemic) has a Ki (Trypanothione reductase [1]) of 0.27 µM, a Ki (Trypanothione reductase [2]) of 1.78 µM and an EC50 [3] of 5.6 µM. For the same molecule, the EC50 (MRC5) was 6 µM and the IC50 (Trypanothione reductase [4]) was 0.37 µM.

`COC(=O)CN1C(C)=Nc2ccc(Br)cc2C1c1ccccc1` (racemic) was tested, and the IC50 (Trypanothione reductase [5]) was 19 µM, the IC50 [6] was > 100 µM and the EC50 [3] was 40 µM. The IC50 (Trypanothione reductase [4]) was 6.8 µM.

`CC1=Nc2ccc(Cl)cc2C(c2ccccc2)N1CCN1CCN(C)CC1` (racemic) was tested, and the Ki (Trypanothione reductase [1]) was 0.32 µM, the EC50 (MRC5) was 4.6 µM and the IC50 (Trypanothione reductase [4]) was 0.93 µM.

With `CC1=Nc2ccc(Cl)cc2C(c2ccccc2)N1Cc1cccc(N(C)C)c1` (racemic) the EC50 [3] was 6.4 µM, the EC50 (MRC5) was 27 µM and the IC50 (Trypanothione reductase [4]) was 0.81 µM.

With `CC1=Nc2ccc(Cl)cc2C(c2ccccc2)N1CCNC(=O)CN(C)C` (racemic) the EC50 [3] was 13 µM, the EC50 (MRC5) was 12 µM and the IC50 (Trypanothione reductase [4]) was 0.81 µM.

`CC1=Nc2ccc(Cl)cc2C(c2ccccc2)N1CCNC(=O)c1ccco1` (racemic) gave a Ki (Trypanothione reductase [1]) of 0.44 µM, a Ki (Trypanothione reductase [2]) of 2.27 µM and an EC50 [3] of 19 µM. It also gave an EC50 (MRC5) of 22 µM and an IC50 (Trypanothione reductase [4]) of 0.86 µM.

`CC1=Nc2ccc(Cl)cc2C(c2ccccc2)N1Cc1ccccc1` (racemic) showed an EC50 [3] of 13 µM, an EC50 (MRC5) of 46 µM and an IC50 (Trypanothione reductase [4]) of 0.93 µM.

`CC1=Nc2ccc(Cl)cc2C(c2ccc(C)cc2)N1CCCN(C)C` (racemic) gave a Ki (Trypanothione reductase [1]) of 0.19 µM, a Ki (Trypanothione reductase [2]) of 1.46 µM and an EC50 [3] of 0.73 µM. For the same molecule, the EC50 (MRC5) was 1.9 µM and the IC50 (Trypanothione reductase [4]) was 0.23 µM.

`CC1=Nc2ccc(Cl)cc2C(c2ccccc2)N1CCN1CCN(C(=O)c2ccco2)CC1` (racemic) showed an EC50 [3] of 10 µM, an EC50 (MRC5) of 23 µM and an IC50 (Trypanothione reductase [4]) of 0.42 µM.

For `COC(=O)CN1C(C)=Nc2ccc(C)cc2C1c1ccccc1` (racemic), the IC50 (Trypanothione reductase [5]) was 38 µM and the IC50 (Trypanothione reductase [4]) was 67 µM.

Molecule `CC1=Nc2ccc(I)cc2C(c2ccccc2)N1CCN1CCCCC1` (racemic) has an EC50 [3] of 0.55 µM, an EC50 (MRC5) of 6.8 µM and an IC50 (Trypanothione reductase [4]) of 0.35 µM.
